Experiments:
PC-3 = test: Cytotoxicity against human PC3 cells assessed as growth inhibition after 24 hrs by CCK8 assay; type: functional, cell-based; details: PC-3, 24 h
How it was run: (§1)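 Cells (PC-3, LNCaP, DU145, normal prostate […] WPMY-1) exposed 24 h to escalating concentrations; viability by CCK-8 read-out as percent of control; IC50 derived.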

LNCaP = test: Cytotoxicity against human LNCAP cells assessed as growth inhibition after 24 hrs by CCK8 assay; type: functional, cell-based; how it was run: as §1
DU-145 [1] = test: Cytotoxicity against human DU145 cells assessed as growth inhibition after 24 hrs by CCK8 assay; type: functional, cell-based; details: DU-145, 24 h; how it was run: as §1
[2] = Cytotoxicity against human WPMY-1 cells assessed as growth inhibition after 24 hrs by CCK8 assay; type: cell-based; details: WPMY-1, 24 h; how it was run: as §1
DU-145 [3] = test: Potency index, ratio of naftopidil IC50 to compound IC50 for human DU145 cells; type: functional
DU-145 [4] = test: Cell cycle arrest in human DU145 cells assessed as accumulation at G0/G1 phase at 8 uM after 24 hrs by propidium iodide staining based flow cytometry (reference value: 55.49%); type: functional
DU-145 [5] = test: Cell cycle arrest in human DU145 cells assessed as accumulation at S phase at 8 uM after 24 hrs by propidium iodide staining based flow cytometry (reference value: 20.64%); type: functional
DU-145 [6] = test: Cell cycle arrest in human DU145 cells assessed as accumulation at G2/M phase at 8 uM after 24 hrs by propidium iodide staining based flow cytometry (reference value: 24.42%); type: functional
DU-145 [7] = test: Induction of apoptosis in human DU145 cells assessed as live cells at 8 uM after 24 hrs by Annexin V/propidium iodide staining based flow cytometry (reference value: 99.38%); type: functional
DU-145 [8] = test: Induction of apoptosis in human DU145 cells assessed as early apoptotic cells at 8 uM after 24 hrs by Annexin V/propidium iodide staining based flow cytometry (reference value: […]); type: functional
DU-145 [9] = test: Induction of apoptosis in human DU145 cells assessed as late apoptotic cells at 8 uM after 24 hrs by Annexin V/propidium iodide staining based flow cytometry (reference value: 0.17%); type: functional
DU-145 [10] = test: Induction of apoptosis in human DU145 cells assessed as necrotic cells at 8 uM after 24 hrs by Annexin V/propidium iodide staining based flow cytometry (reference value: 0.33%); type: functional
[11] = target: T1, Alpha-1A adrenergic receptor (Homo sapiens, UniProt P35348); test: Antagonist activity at alpha 1A adrenergic receptor (unknown origin) by luciferase reporter gene assay; type: functional
T1 sequence (P35348 whole entry): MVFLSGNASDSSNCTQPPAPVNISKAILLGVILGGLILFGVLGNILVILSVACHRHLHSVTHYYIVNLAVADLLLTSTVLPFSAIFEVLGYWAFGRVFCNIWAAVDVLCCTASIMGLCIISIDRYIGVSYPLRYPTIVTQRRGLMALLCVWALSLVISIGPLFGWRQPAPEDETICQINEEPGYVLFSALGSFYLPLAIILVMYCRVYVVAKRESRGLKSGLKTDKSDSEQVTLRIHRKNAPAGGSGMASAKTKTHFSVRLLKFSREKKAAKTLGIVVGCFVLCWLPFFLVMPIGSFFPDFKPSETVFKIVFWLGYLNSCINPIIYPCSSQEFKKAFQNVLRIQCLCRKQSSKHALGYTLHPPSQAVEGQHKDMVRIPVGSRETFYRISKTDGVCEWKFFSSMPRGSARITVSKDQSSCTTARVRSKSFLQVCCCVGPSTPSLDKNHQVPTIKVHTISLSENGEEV
How it was run: (§2)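 Dual-luciferase reporter assay measuring antagonism at α1A, α1B and α1D adrenoceptor subtypes. IC50 values are means of three experiments.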

[12] = target: T2, Alpha-1B adrenergic receptor (Homo sapiens, UniProt P35368); test: Antagonist activity at alpha 1B adrenergic receptor (unknown origin) by luciferase reporter gene assay; type: functional; how it was run: as §2
T2 sequence (P35368 whole entry): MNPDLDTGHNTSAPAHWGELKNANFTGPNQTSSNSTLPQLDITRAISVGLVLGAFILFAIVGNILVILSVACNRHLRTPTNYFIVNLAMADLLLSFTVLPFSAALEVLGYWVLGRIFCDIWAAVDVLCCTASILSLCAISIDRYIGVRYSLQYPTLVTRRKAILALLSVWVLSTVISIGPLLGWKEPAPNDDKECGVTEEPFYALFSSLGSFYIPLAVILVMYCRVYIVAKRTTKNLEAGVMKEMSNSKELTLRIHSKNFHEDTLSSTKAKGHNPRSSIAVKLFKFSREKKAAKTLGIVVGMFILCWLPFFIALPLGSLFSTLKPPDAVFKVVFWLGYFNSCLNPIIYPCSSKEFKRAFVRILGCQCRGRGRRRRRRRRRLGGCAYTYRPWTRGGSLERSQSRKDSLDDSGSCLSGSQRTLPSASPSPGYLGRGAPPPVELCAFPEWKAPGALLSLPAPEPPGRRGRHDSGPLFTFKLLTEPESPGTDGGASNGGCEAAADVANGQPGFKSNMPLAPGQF

[13] = target: T3, Alpha-1D adrenergic receptor (Homo sapiens, UniProt P25100); test: Antagonist activity at alpha 1D adrenergic receptor (unknown origin) by luciferase reporter gene assay; type: functional; how it was run: as §2
T3 sequence (P25100 whole entry): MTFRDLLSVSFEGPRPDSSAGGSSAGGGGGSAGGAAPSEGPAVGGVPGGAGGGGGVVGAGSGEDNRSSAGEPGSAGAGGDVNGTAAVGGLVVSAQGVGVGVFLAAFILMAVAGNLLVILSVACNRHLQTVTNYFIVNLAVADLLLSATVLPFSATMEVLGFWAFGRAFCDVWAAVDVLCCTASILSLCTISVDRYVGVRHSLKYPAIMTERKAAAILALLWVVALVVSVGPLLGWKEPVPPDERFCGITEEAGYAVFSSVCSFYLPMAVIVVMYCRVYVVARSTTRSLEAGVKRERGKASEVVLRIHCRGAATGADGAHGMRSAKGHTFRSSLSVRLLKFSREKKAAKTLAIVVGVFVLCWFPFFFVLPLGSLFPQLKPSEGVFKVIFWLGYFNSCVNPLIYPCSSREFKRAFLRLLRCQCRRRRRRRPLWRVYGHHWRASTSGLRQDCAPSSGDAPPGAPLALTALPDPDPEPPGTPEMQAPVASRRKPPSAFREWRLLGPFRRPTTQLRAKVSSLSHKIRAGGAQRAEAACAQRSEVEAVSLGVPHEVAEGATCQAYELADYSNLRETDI

Row | Compound | IC50 (PC-3) [µM] | IC50 (LNCaP) [µM] | IC50 (DU-145 [1]) [µM] | IC50 [2] [µM] | other results
1 | COc1cccc(N2CCN(CCc3ccc(COc4ccc5c(c4)CCCC5)cc3)CC2)c1 | 2.84 | 8.02 | 28.1 | 29.1 | –
2 | Fc1ccccc1N1CCN(CCc2ccc(COc3ccc4c(c3)CCCC4)cc2)CC1 | 27.3 | 7.57 | > 50 | > 50 | –
3 | Clc1ccc(N2CCN(CCc3ccc(COc4ccc5c(c4)CCCC5)cc3)CC2)cc1 | > 50 | > 50 | > 50 | > 50 | –
4 | N#Cc1ccccc1N1CCN(CCc2ccc(COc3ccc4c(c3)CCCC4)cc2)CC1 | 32 | 1.99 | 29.7 | > 50 | –
5 | Cc1ccccc1N1CCN(CCc2ccc(COc3ccc4c(c3)CCCC4)cc2)CC1 | 25.5 | 32.9 | > 50 | > 50 | –
6 | Clc1ccccc1N1CCN(CCc2ccc(COc3ccc4c(c3)CCCC4)cc2)CC1 | 31.3 | 4.68 | > 50 | > 50 | –
7 | Cc1ccc(Cl)cc1N1CCN(CCc2ccc(COc3ccc4c(c3)CCCC4)cc2)CC1 | > 50 | 7.81 | > 50 | > 50 | –
8 | Brc1ccc(N2CCN(CCc3ccc(COc4ccc5c(c4)CCCC5)cc3)CC2)cc1 | > 50 | > 50 | 21.1 | > 50 | –
9 | COc1ccccc1N1CCN(CCc2ccc(COc3ccc4c(c3)CCCC4)cc2)CC1 | > 50 | 3.62 | 2.24 | 28.1 | –
10 | COc1ccc(N2CCN(CCc3ccc(COc4ccc5c(c4)CCCC5)cc3)CC2)cc1.Cl.Cl | 76.5 | 46.2 | 0.93 | > 50 | Ratio IC50 (DU-145 [3]): 37; Activity (DU-145 [4]): 56.91%; Activity (DU-145 [5]): 21.14%; Activity (DU-145 [6]): 23.04%; Activity (DU-145 [7]): 99.4%; Activity (DU-145 [8]): 0.11%; Activity (DU-145 [9]): 0.12%; Activity (DU-145 [10]): 0.34%; IC50 [11]: 0.0576 µM; IC50 [12]: 0.972 µM; IC50 [13]: 0.736 µM
11 | Cl.Cl.Clc1cccc(N2CCN(CCc3ccc(COc4ccc5c(c4)CCCC5)cc3)CC2)c1 | 46.7 | 17.3 | 0.86 | > 50 | Ratio IC50 (DU-145 [3]): 40; IC50 [11]: 1.21 µM; IC50 [12]: 0.998 µM; IC50 [13]: 0.287 µM
12 | Fc1ccc(N2CCN(CCc3ccc(COc4ccc5c(c4)CCCC5)cc3)CC2)c(F)c1 | > 50 | 4.4 | > 50 | > 50 | –
13 | FC(F)(F)c1ccc(N2CCN(CCc3ccc(COc4ccc5c(c4)CCCC5)cc3)CC2)cc1 | > 50 | > 50 | > 50 | > 50 | –
